Experiments:
[1] = tested on: MCF7; experiment: Antiproliferative activity against human MCF7 cells; type: functional, cell-based
[2] = Antiproliferative activity against human DND1 cells; type: functional, cell-based
[3] = tested on: CCRF-CEM; experiment: Antiproliferative activity against human CEM cells; type: functional, cell-based
[4] = tested on: DU-145; experiment: Antiproliferative activity against human DU145 cells; type: functional, cell-based
[5] = tested on: PC-3; experiment: Antiproliferative activity against human PC3 cells; type: functional, cell-based
[6] = tested on: MOLT-3; experiment: Antiproliferative activity against human Molt3 cells; type: functional, cell-based
[7] = tested on: Bel-7402; experiment: Antiproliferative activity against human Bel7402 cells; type: functional, cell-based
[8] = molecular target: T1, Tubulin (Homo sapiens) (UniProt P68371+Q9H4B7+P0DPH7+P68366+Q13509+Q71U36+P04350+Q3ZCM7+P07437+P68363+Q9BQE3+Q6PEY2+Q13885+Q9BVA1+Q9BUF5); experiment: Inhibition of tubulin polymerization; type: protein-complex assay
Outline: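 Purified […] in reaction buffer with GTP and Mg²⁺ was incubated for assembly with or without test compound (1–5 uM), with vincristine or paclitaxel (20 uM) as controls. Assembly was read as OD at 340 nm every 2 min. Each point is the mean of two independent experiments.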

[9] = molecular target: T1, Tubulin (Homo sapiens); experiment: Inhibition of tubulin polymerization at 20 uM; type: protein-complex assay

## COc1cc(C(=O)c2ccc3c(ccn3C)c2)cc(OC)c1OC
[1]
  IC50: 9.2 nM
[2]
  IC50: 15 nM
[3]
  IC50: 18 nM
[4]
  IC50: 26 nM
[5]
  IC50: 25 nM
[6]
  IC50: 18 nM
[7]
  IC50: 21 nM

## COc1cc(C(=O)c2ccc3sccc3c2)cc(OC)c1OC
[3]
  IC50: 303 nM

## COc1cc([C@@H]2c3cc4c(cc3C(O)[C@H]3COC(=O)[C@H]23)OCO4)cc(OC)c1OC (single isomer, unassigned) [PODOFILOX]
[2]
  IC50: 12 nM

## COc1ccc(C(=O)c2ccc3c(ccn3C)c2)cc1OC
[3]
  IC50: 1690 nM

## COc1cc(C(=O)c2ccc3occc3c2)cc(OC)c1OC
[3]
  IC50: 288 nM

## COc1ccc(C(=O)c2ccc3c(ccn3C)c2)c(OC)n1
[3]
  IC50: 1010 nM

## CCn1c2ccccc2c2cc(C(O)c3cc(OC)c(OC)c(OC)c3)ccc21 (centres undefined)
[3]
  IC50: 192 nM

## CCn1c2ccccc2c2cc(C(=O)c3ccc(OC)nc3OC)ccc21
[3]
  IC50: 555 nM

## COc1ccc(C(=O)c2ccc3c(ccn3C)c2)cc1
[3]
  IC50: 1130 nM

## COc1cc(OC)cc(C(=O)c2ccc3c(ccn3C)c2)c1
[3]
  IC50: 1690 nM

## COc1cc(C(=O)c2cccc3ccn(C)c23)cc(OC)c1OC
[3]
  IC50: 307 nM

## COc1ccc(C(=O)c2ccc3c(ccn3C)c2)c(OC)c1
[1]
  IC50: 85 nM
[2]
  IC50: 118 nM
[3]
  IC50: 102 nM
[4]
  IC50: 34 nM
[5]
  IC50: 203 nM
[6]
  IC50: 24 nM
[7]
  IC50: 44 nM

## COc1cc(C(O)c2ccc3c(ccn3C)c2)cc(OC)c1OC (centres undefined)
[1]
  IC50: 44 nM
[2]
  IC50: 59 nM
[3]
  IC50: 59 nM
[4]
  IC50: 103 nM
[5]
  IC50: 117 nM
[6]
  IC50: 38 nM
[7]
  IC50: 88 nM

## CCn1c2ccccc2c2cc(NS(=O)(=O)c3ccc(OC)cc3OC)ccc21
[3]
  IC50: 57 nM

## COc1ccc(OC)c(C(=O)c2ccc3c(ccn3C)c2)c1
[3]
  IC50: 2370 nM

## CCn1c2ccccc2c2cc(C(=O)c3cc(OC)c(OC)c(OC)c3)ccc21
[1]
  IC50: 26 nM
[2]
  IC50: 21 nM
[3]
  IC50: 90 nM
[4]
  IC50: 39 nM
[5]
  IC50: 103 nM
[6]
  IC50: 51 nM
[7]
  IC50: 90 nM
[8]
  Activity: Dose-dependent effect

## COc1cc(C(=O)c2ccc3ccn(C)c3c2)cc(OC)c1OC
[1]
  IC50: 24 nM
[2]
  IC50: 27 nM
[3]
  IC50: 30 nM
[4]
  IC50: 75 nM
[5]
  IC50: 75 nM
[6]
  IC50: 18 nM
[7]
  IC50: 27 nM

## COc1cc(C(=O)c2ccc3[nH]ccc3c2)cc(OC)c1OC
[3]
  IC50: 225 nM

## CCn1c2ccccc2c2cc(NS(=O)(=O)c3cc(OC)c(OC)c(OC)c3)ccc21
[1]
  IC50: 89 nM
[2]
  IC50: 89 nM
[3]
  IC50: 56 nM
[4]
  IC50: 603 nM
[5]
  IC50: 201 nM
[6]
  IC50: 20 nM
[7]
  IC50: 201 nM

## CC[C@]1(O)C[C@H]2CN(CCc3c([nH]c4ccccc34)[C@@](C(=O)OC)(c3cc4c(cc3OC)N(C=O)[C@H]3[C@@](O)(C(=O)OC)[C@H](OC(C)=O)[C@]5(CC)C=CCN6CC[C@]43[C@@H]65)C2)C1
[9]
  inhibition: 87%

## CCn1c2ccccc2c2cc(NS(=O)(=O)c3cc(OC)ccc3OC)ccc21
[3]
  IC50: 61 nM

## COc1ccc(/C=C\c2cc(OC)c(OC)c(OC)c2)cc1O [COMBRETASTATIN A4]
[2]
  IC50: 2.5 nM
